Assay outcomes deposited in PubChem BioAssay by several laboratories.
5HT1a ag = activates the human 5-HT1a serotonin receptor | P08908 | CHO 5-HT1a Ga15 NFAT-bla reporter, FRET ratio; 0% basal, 100% maximal reference agonist | activation, % at 10 µM | 65,000 tested, 0.56% active | AID 567;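 active = activation above the screen-wide mean activation plus 3 SD, cut at about 19% in these data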;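 also: 0% = DMSO wells and 100% = 5-CT at EC100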
5HT1E ag = activates the human 5-HT1E serotonin receptor. CHO 5-HT1E Ga15 NFAT-bla reporter, FRET; 0% DMSO wells, 100% control agonist wells. AID 574. activation, % at 6 µM. P28566. 65,000 tested, 0.69% active;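 active = activation above a set limit, the screen-wide mean activation plus 3 SD, cut at about 8.5% in these data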;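 also: 100% = positive control agonist at 1 µM giving full maximal response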
Target sequence (P28566 whole entry, looked up): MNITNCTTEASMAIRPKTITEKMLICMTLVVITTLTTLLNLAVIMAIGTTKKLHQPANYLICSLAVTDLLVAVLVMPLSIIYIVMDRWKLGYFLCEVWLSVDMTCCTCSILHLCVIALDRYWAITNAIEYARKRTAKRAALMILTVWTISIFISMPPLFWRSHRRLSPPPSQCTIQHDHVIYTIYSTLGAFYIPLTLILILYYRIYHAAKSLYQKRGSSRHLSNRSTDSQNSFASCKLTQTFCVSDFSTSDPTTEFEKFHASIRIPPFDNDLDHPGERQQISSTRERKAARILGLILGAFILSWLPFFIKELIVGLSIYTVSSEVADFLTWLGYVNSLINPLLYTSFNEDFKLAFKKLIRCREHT
5-HT1A blocker = 5-HT1a (human) receptor antagonism; P08908; CHO 5-HT1a Ga15 NFAT-bla reporter, antagonist mode; inhibition, % at 10 µM; 62,000 tested, 0.68% active;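 active = inhibition above the mean of all tested compounds plus 3 SD, cut at about 43% in these data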;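 also: receptor stimulated by 5-CT agonist at 100 nM near EC80; beta-lactamase reporter measured by ratiometric fluorescence of a cleavable substrate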
HEK293 NFkB inh = inhibitors of the PMA/ionomycin-induced NF-kB reporter in HEK293 cells; HEK-293 NF-kB luciferase reporter, luminescence; inhibition, % at 3 µM; 62,000 tested, 0.21% active; AID 465;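 active = inhibition above the mean of all tested compounds plus 3 SD, cut at about 40% in these data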;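 also: 0% = stimulated DMSO wells and 100% = 10 µM reference inhibitor 5653914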
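System: NF-kB luciferase reporter HEK-293 cells | Replication: Single test | Control set: DMSO vs reference inhibitor | Evaluation: % inhibition | Schedule: 1 h pretreatment, 16 h stimulation, 37 °C | Probe or stimulus: PMA with ionomycin | Compound dosing: One dose, 3 µM | Detection: Luciferase luminescence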
SKBR3 24h inh = SK-BR-3 proliferation inhibitors; SK-BR-3 viability, CellTiter-Glo ATP luminescence, 24 h; active compounds read low; viability, % at 10 µM; 41,000 tested, 0.47% active;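 active = viability at or below the median of all test compounds minus 3 SD, in both replicates if run twice, cut at about 45% in these data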;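 also: 100% = median untreated cell wells and 0% = median positive control drug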
5HT1E antag = antagonists of human 5-HT1E serotonin receptor; P28566; CHO 5-HT1E Ga15 NFAT-bla reporter, FRET, antagonist; inhibition, % at 6 µM; 65,000 tested, 0.99% active;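 active = inhibition above a set limit, the mean inhibition across every tested compound plus 3 SD, cut at about 29% in these data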;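 also: signal is the 460 over 535 nm emission ratio of beta-lactamase substrate; 0% = agonist plus DMSO wells and 100% = wells without agonist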
An asterisk follows results filed as active. Rows were chosen to be rich in hits. Some 2.9% of all compounds tested hit in one or more screens of this group.

What do the screens show for `Oc1c(C(Nc2nc3ccccc3s2)c2ccco2)ccc2cccnc12` (stereo not drawn)?
5HT1a ag: 6; 5HT1E ag: -1; 5-HT1A blocker: 62*; HEK293 NFkB inh: 71*; 5HT1E antag: 34*

How did Cc1cccc(Nc2nc(-c3ccccn3)cs2)n1 do in these assays?
5HT1a ag: -1; 5HT1E ag: 0; 5-HT1A blocker: 45*; HEK293 NFkB inh: -95; SKBR3 24h inh: 112; 5HT1E antag: 36*

Results for CC(=O)N1CCc2cc(C(=O)CN3CCC(C)CC3)ccc21 ?
5HT1a ag: -1; 5HT1E ag: 0; 5-HT1A blocker: 4; HEK293 NFkB inh: 12; 5HT1E antag: 10

What do the screens show for `CCOC(=O)C1CCN(c2ncnc3c2cnn3-c2ccccc2)CC1`?
5HT1a ag: 30*; 5HT1E ag: 0; 5-HT1A blocker: 1; HEK293 NFkB inh: 20; SKBR3 24h inh: 89; 5HT1E antag: 7

Results for Cc1ccc2nc(SCC(=O)Nc3cc(C)on3)[nH]c2c1 ?
5HT1a ag: -4; 5HT1E ag: -1; 5-HT1A blocker: 0; HEK293 NFkB inh: 6; 5HT1E antag: 6

What do the screens show for `CCOc1ccccc1C(=O)N1CCN(c2cccc(Cl)c2)CC1`?
5HT1a ag: 0; 5HT1E ag: 1; 5-HT1A blocker: 70*; HEK293 NFkB inh: 40*; SKBR3 24h inh: 95; 5HT1E antag: 70*

What do the screens show for `C=CCn1c(=O)n(CCOC)c(=O)c2sc3ccccc3c21`?
5HT1a ag: -1; 5HT1E ag: -1; 5-HT1A blocker: 2; HEK293 NFkB inh: 12; 5HT1E antag: 12

Results for CSc1nc2[nH]c3c(c2c2nncn12)CC(C)(C)OC3 ?
5HT1a ag: -2; 5HT1E ag: -1; SKBR3 24h inh: 85; 5HT1E antag: 11

Results for c1ccc(CN(CC2=NCCN2)c2ccccc2)cc1 ?
5HT1a ag: 0; 5HT1E ag: 0; SKBR3 24h inh: 92; 5HT1E antag: 3

How did N#Cc1ccc(Oc2cccnc2)cc1C#N do in these assays?
5HT1a ag: 1; 5HT1E ag: 0; 5-HT1A blocker: -6; HEK293 NFkB inh: 13; SKBR3 24h inh: 106; 5HT1E antag: -2

Results for COc1cc2[nH]c3c(N4CCN(c5ccc(Cl)cc5)CC4)ncnc3c2cc1OC ?
5HT1a ag: 2; 5HT1E ag: 2; 5-HT1A blocker: -8; HEK293 NFkB inh: 12; SKBR3 24h inh: 106; 5HT1E antag: 7

Results for C=CCc1c(C)c(C#N)c2nc3ccccc3n2c1N1CCN(C)CC1 ?
5HT1a ag: 0; 5HT1E ag: 0; SKBR3 24h inh: 86; 5HT1E antag: 2

What do the screens show for `Cc1nn(-c2ccc(F)cc2)c2c1cc(C#N)c1nc3ccccc3n12`?
5HT1a ag: 0; 5HT1E ag: 0; 5-HT1A blocker: 1; HEK293 NFkB inh: 6; SKBR3 24h inh: 123; 5HT1E antag: 4

How did CC(=O)CC1OC(=O)C(Br)=C1NCc1ccccc1 (stereo not drawn) do in these assays?
5HT1a ag: -1; 5HT1E ag: 0; 5-HT1A blocker: 69*; HEK293 NFkB inh: 10; SKBR3 24h inh: 145; 5HT1E antag: 13

How did CCCCOc1ccccc1C1C(C(=O)OC)=CN(CC)C=C1C(=O)OC do in these assays?
5HT1a ag: 40*; 5HT1E ag: 7; 5-HT1A blocker: -10; HEK293 NFkB inh: 7; SKBR3 24h inh: 80; 5HT1E antag: -7

How did COC(=O)C1=CN(C(C)C)C=C(C(=O)OC)C1c1cccc(OC)c1 do in these assays?
5HT1a ag: 23*; 5HT1E ag: 5; 5-HT1A blocker: -21; HEK293 NFkB inh: -1; SKBR3 24h inh: 92; 5HT1E antag: -5

How did O=C(CN1C(=O)c2ccccc2S1(=O)=O)NCCSc1ccccc1 do in these assays?
5HT1a ag: -1; 5HT1E ag: 0; 5-HT1A blocker: -1; HEK293 NFkB inh: 12; SKBR3 24h inh: 44*; 5HT1E antag: 9

How did NCC(O)COc1ccc2c(c1)OCO2 (stereo not drawn) do in these assays?
5HT1a ag: -1; 5HT1E ag: -1; 5-HT1A blocker: -5; HEK293 NFkB inh: 15; SKBR3 24h inh: 92; 5HT1E antag: 13

Results for Cc1c(/C=N/n2cnnc2)c2ccccc2n1C ?
5HT1a ag: 1; 5HT1E ag: 0; 5-HT1A blocker: 7; HEK293 NFkB inh: -11; SKBR3 24h inh: 99; 5HT1E antag: 0

Results for CC1CN(C(=O)CN2C(=O)NC3(CCCCCCC3)C2=O)CC(C)O1 (stereo not drawn) ?
5HT1a ag: -1; 5HT1E ag: 20*; 5-HT1A blocker: -11; HEK293 NFkB inh: 7; 5HT1E antag: -9

What do the screens show for `O=C(NCC1CCCCC1)C1CCN(C(=O)NC2CCCCC2)CC1`?
5HT1a ag: -2; 5HT1E ag: -1; 5-HT1A blocker: 12; HEK293 NFkB inh: 13; SKBR3 24h inh: 35*; 5HT1E antag: 10

What do the screens show for `CCN(CC)c1ccc(-c2nn3c(-c4n[nH]c5c4CCC5)nnc3s2)cc1`?
5HT1a ag: 2; 5HT1E ag: 2; 5-HT1A blocker: 56*; HEK293 NFkB inh: 34; SKBR3 24h inh: inconclusive; 5HT1E antag: 70*

What do the screens show for `Cc1c(=O)n(OCc2c(F)cccc2F)c2ccccc2[n+]1[O-]`?
5HT1a ag: 1; 5HT1E ag: 0; SKBR3 24h inh: 86; 5HT1E antag: -1

What do the screens show for `CSc1nc(N2CCOCC2)c2c3c(sc2n1)CCC3`?
5HT1a ag: 1; 5HT1E ag: -2; 5-HT1A blocker: -4; HEK293 NFkB inh: 2; SKBR3 24h inh: 86; 5HT1E antag: 29*

Results for COc1cccc(OCCn2c(C)c(/C=N/n3cnnc3)c3ccccc32)c1 ?
5HT1a ag: -1; 5HT1E ag: 0; 5-HT1A blocker: 4; HEK293 NFkB inh: 17; SKBR3 24h inh: 104; 5HT1E antag: 43*

What do the screens show for `COc1cc(NS(C)(=O)=O)c(OC)cc1NC(=O)c1ccccc1`?
5HT1a ag: -3; 5HT1E ag: 1; 5-HT1A blocker: 7; HEK293 NFkB inh: 12; SKBR3 24h inh: 93; 5HT1E antag: -2

Results for Cc1cc(NC(=O)COC(=O)COc2ccc3c(c2)CCC3)no1 ?
5HT1a ag: -2; 5HT1E ag: -1; 5-HT1A blocker: -4; HEK293 NFkB inh: -2; 5HT1E antag: 12

How did C=CCSc1nc2sc(C)c(C)c2c(=O)[nH]1 do in these assays?
5HT1a ag: -1; 5HT1E ag: 0; 5-HT1A blocker: -18; HEK293 NFkB inh: -4; 5HT1E antag: -4
